Here are results for 27 compounds from ChEMBL document CHEMBL4373696, “Probing the Existence of a Metastable Binding Site at the β2-Adrenergic Receptor with Homobivalent Bitopic Ligands” (J Med Chem, 2019).

The target of test [1] is T1, Beta-1 adrenergic receptor (Homo sapiens, UniProt P08588). Nature of the test: Antagonist activity at beta1 adrenergic receptor (unknown origin) stably expressed in HEK293 cell membranes assessed as inhibition of isoproterenol-induced cAMP production preincubated for 15 mins followed by isoproterenol addition and measured after 30 mins by TR-FRET assay. The format is cell-based. The gist of the method:
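Membranes from HEK293 cells stably overexpressing β1AR; ligand's blockade of isoproterenol-stimulated cAMP production measured; pIC50 as mean ± SEM from 3-8 independent experiments run in duplicate.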

For test [2], the species on record is Homo sapiens. As to the kind of experiment: Selectivity ratio of IC50 for antagonist activity at beta1 adrenergic receptor (unknown origin) stably expressed in HEK293 cell membranes to IC50 for antagonist activity at beta2 adrenergic receptor (unknown origin) stably expressed in HEK293 cell membranes. The format is cell-based.
For test [3], the target named is T2, Beta-2 adrenergic receptor (Homo sapiens, UniProt P07550). As to the kind of experiment: Antagonist activity at beta2 adrenergic receptor (unknown origin) stably expressed in HEK293 cell membranes assessed as inhibition of isoproterenol-induced cAMP production preincubated for 15 mins followed by isoproterenol addition and measured after 30 mins by TR-FRET assay. The format is functional, cell-based.

The species entered for test [4] is Homo sapiens. As to the kind of experiment: Selectivity ratio of Ki for displacement of [3H]DHA from beta1 adrenergic receptor (unknown origin) stably expressed in HEK293 cell membranes to displacement of [3H]DHA from beta2 adrenergic receptor (unknown origin) stably expressed in HEK293 cell membranes.
Test [5] concerns the target T1, Beta-1 adrenergic receptor. As to the kind of experiment: Displacement of [3H]DHA from beta1 adrenergic receptor (unknown origin) stably expressed in HEK293 cell membranes measured after 90 mins by scintillation counting analysis.
Test [6] addresses T2, Beta-2 adrenergic receptor. As to the kind of experiment: Displacement of [3H]DHA from beta2 adrenergic receptor (unknown origin) stably expressed in HEK293 cell membranes measured after 90 mins by scintillation counting analysis.
The target of test [7] is T2, Beta-2 adrenergic receptor. Nature of the test: Antagonist activity at beta2 adrenergic receptor (unknown origin) expressed in HEK293 cell assessed as inhibition of isoproterenol-induced cAMP production preincubated for 15 mins followed by isoproterenol addition and measured after 15 mins. The class given is functional, cell-based.

T1 sequence (P08588 whole entry): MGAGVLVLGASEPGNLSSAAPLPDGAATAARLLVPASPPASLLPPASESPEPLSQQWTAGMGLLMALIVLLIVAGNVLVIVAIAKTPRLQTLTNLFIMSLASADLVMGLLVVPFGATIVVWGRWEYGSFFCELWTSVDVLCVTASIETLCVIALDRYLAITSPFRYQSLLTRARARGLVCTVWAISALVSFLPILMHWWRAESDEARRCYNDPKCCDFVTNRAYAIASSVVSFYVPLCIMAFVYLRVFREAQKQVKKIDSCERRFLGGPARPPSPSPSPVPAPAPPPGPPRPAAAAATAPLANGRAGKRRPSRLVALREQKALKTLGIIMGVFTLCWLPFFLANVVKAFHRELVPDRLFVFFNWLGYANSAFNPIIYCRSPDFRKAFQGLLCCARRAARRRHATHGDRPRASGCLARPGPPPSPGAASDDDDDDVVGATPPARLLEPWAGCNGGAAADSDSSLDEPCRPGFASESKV
T2 sequence (P07550 whole entry): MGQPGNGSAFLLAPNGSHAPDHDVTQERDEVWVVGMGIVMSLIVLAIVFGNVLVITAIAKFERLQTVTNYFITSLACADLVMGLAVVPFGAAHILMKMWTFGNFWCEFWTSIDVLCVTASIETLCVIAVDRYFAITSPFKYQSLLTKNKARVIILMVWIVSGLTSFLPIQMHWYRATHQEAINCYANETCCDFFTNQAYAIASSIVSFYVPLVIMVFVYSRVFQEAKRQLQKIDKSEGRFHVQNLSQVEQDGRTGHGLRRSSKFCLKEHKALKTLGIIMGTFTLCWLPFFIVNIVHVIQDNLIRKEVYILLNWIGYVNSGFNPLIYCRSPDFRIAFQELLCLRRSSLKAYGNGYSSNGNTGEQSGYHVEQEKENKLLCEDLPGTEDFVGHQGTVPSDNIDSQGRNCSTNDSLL

Consider `CC(C)NC[C@H](O)COc1ccccc1CCCCCNC(=O)NCCCCCc1ccccc1OC[C@@H](O)CNC(C)C`, for which the values for the IC50 in test [1] and in test [3] were 5.62 nM and 1.74 nM, respectively. The Ratio IC50 in the test listed under Homo sapiens [2] was 3.2.
Take `CC(C)NC[C@H](O)COc1ccccc1CCCNC(=O)NCCCc1ccccc1OC[C@@H](O)CNC(C)C`: the Ratio Ki in the test listed under Homo sapiens [4] is 38. Moreover, the IC50 was 372 nM in test [1], 1.58 nM in test [7] and 7.59 nM in test [3]. Moreover, the Ki was 44.7 nM in test [5], 1.91 nM in test [6] and 1.17 nM in test [6] (read-out: pKi (converted)). The Ratio IC50 in the test filed under Homo sapiens [2] was determined as 49.2.
Take `CC(C)NC[C@H](O)COc1ccccc1CCCCCCc1ccccc1OC[C@@H](O)CNC(C)C`: the Ratio Ki in the test filed under Homo sapiens [4] worked out at 6.76. For the same compound, the IC50 was 27.5 nM in test [1], 3.24 nM in test [7] and 3.8 nM in test [3]. The figures for the Ki in test [5] and in test [6] (read-out: pKi (converted)) were 6.46 nM and 0.955 nM, respectively. Moreover, in the test filed under Homo sapiens [2], the Ratio IC50 turned out to be 7.2.
Take `CC(C)NC[C@H](O)COc1ccccc1CCCC(=O)NCCCCNC(=O)CCCc1ccccc1OC[C@@H](O)CNC(C)C`: the figures for the IC50 in test [1] and in test [3] were 182 nM and 11.2 nM, respectively. Besides, in the test listed under Homo sapiens [2], the Ratio IC50 was determined as 16.2.
For `CC(C)NC[C@H](O)COc1ccccc1CCC(=O)NCCCNC(=O)CCc1ccccc1OC[C@@H](O)CNC(C)C`, the figures for the IC50 in test [1] and in test [3] were 1780 nM and 8.32 nM, respectively. Further, the Ratio IC50 in the test listed under Homo sapiens [2] was found to be 214.
With `CC(C)NC[C@H](O)COc1ccccc1CCCCCCCCCCCCc1ccccc1OC[C@@H](O)CNC(C)C`, the Ratio Ki in the test filed under Homo sapiens [4] was determined as 1.1. In addition, the half-inhibitory concentration (IC50) in test [1] is 13.8 nM; in test [7], 25.7 nM; in test [3] it was 6.92 nM. The Ki in test [5] was 1.26 nM; in test [6] (read-out: pKi (converted)) it was 1.15 nM. Also, the Ratio IC50 in the test filed under Homo sapiens [2] was found to be 2.
For `COc1ccccc1CCCC(=O)NCCNC(=O)CCCc1ccccc1OC[C@@H](O)CNC(C)C`, the IC50 in test [3] was 3.89 nM.
Same read-out and setting: the result for `CC(C)NC[C@H](O)COc1ccccc1CCCC(=O)NCCNC(=O)CCCc1ccccc1` reads 5.89 nM.
With `CC(C)NC[C@H](O)COc1ccccc1CCn1cc(CNCc2cn(CCc3ccccc3OC[C@@H](O)CNC(C)C)nn2)nn1`, the Ratio Ki in the test listed under Homo sapiens [4] came out at 3.24. Besides, the figures for the IC50 in test [1], in test [7] and in test [3] were 19.5 nM, 2.04 nM and 4.68 nM, respectively. Moreover, the Ki was 2.88 nM in test [5] and 0.891 nM in test [6] (read-out: pKi (converted)). In addition, in the test filed under Homo sapiens [2], the Ratio IC50 turned out to be 4.2.
As for `CC(C)NC[C@H](O)COc1ccccc1CC(=O)NCCNC(=O)Cc1ccccc1OC[C@@H](O)CNC(C)C`, the Ratio Ki in the test listed under Homo sapiens [4] was 5.5. Also, the IC50 was 11000 nM in test [1], 214 nM in test [7] and 2630 nM in test [3]. Further, the Ki in test [5] is 2570 nM; in test [6] (read-out: pKi (converted)), 468 nM. For the same compound, in the test filed under Homo sapiens [2], the Ratio IC50 turned out to be 4.1.
For the compound `COc1ccccc1CCCNC(=O)NCCCc1ccccc1OC[C@@H](O)CNC(C)C`, the IC50 in test [3] is 13.8 nM.
Turning to `CC(C)NC[C@H](O)COc1ccccc1CCNC(=O)NCCc1ccccc1OC[C@@H](O)CNC(C)C`, the Ratio Ki in the test listed under Homo sapiens [4] was determined as 5.62. The IC50 in test [1] was 126 nM; in test [7], 2.19 nM; in test [3], 16.2 nM. The values for the Ki in test [5] and in test [6] (read-out: pKi (converted)) were 19.5 nM and 3.47 nM, respectively. Further, in the test listed under Homo sapiens [2], the Ratio IC50 amounted to 7.7.
Consider `CC(C)NC[C@H](O)COc1ccccc1-n1cc(CNCc2cn(-c3ccccc3OC[C@@H](O)CNC(C)C)nn2)nn1`, for which the Ratio Ki in the test listed under Homo sapiens [4] worked out at 12.3. Further, the IC50 in test [1] was 3630 nM; in test [7], 12 nM; in test [3], 170 nM. In addition, the Ki was 479 nM in test [5] and 38.9 nM in test [6] (read-out: pKi (converted)). Further, in the test filed under Homo sapiens [2], the Ratio IC50 amounted to 21.4.
For `CC(C)NC[C@H](O)COc1ccccc1CCC(=O)NCCNC(=O)CCc1ccccc1OC[C@@H](O)CNC(C)C`, in the test listed under Homo sapiens [4], the Ratio Ki turned out to be 22.9. Also, the IC50 in test [1] is 2040 nM; in test [7] it was 3.31 nM; in test [3], 75.9 nM. For the same compound, the Ki in test [5] is 269 nM; in test [6] (read-out: pKi (converted)), 11.7 nM. The Ratio IC50 in the test listed under Homo sapiens [2] stood at 26.5.
As for `CC(C)NC[C@H](O)COc1ccccc1CCCCNC(=O)NCCCCc1ccccc1OC[C@@H](O)CNC(C)C`, the Ratio Ki in the test listed under Homo sapiens [4] was 10.5. Besides, the IC50 is 14.5 nM in test [1], 1.78 nM in test [7] and 1.58 nM in test [3]. The Ki is 3.98 nM in test [5] and 0.38 nM in test [6] (read-out: pKi (converted)). Further, the Ratio IC50 in the test filed under Homo sapiens [2] came to 9.2.
Regarding `CC(C)NC[C@H](O)COc1ccccc1CCCNC(=O)NCCCc1ccccc1`, the IC50 in test [3] was 14.1 nM.
With `CC(C)NC[C@H](O)COc1ccccc1CCCC(=O)NCCNC(=O)CCCc1ccccc1OC[C@@H](O)CNC(C)C`, the Ratio Ki in the test filed under Homo sapiens [4] came out at 11.8. In addition, the results for the IC50 in test [1], in test [7] and in test [3] were 26.3 nM, 1.55 nM and 6.61 nM, respectively. The Ki in test [5] is 8.91 nM; in test [6], 1.29 nM; in test [6] (read-out: pKi (converted)) it was 0.759 nM. For the same compound, the Ratio IC50 in the test listed under Homo sapiens [2] is 4.
Take `CCCC(=O)NCCNC(=O)CCCc1ccccc1OC[C@@H](O)CNC(C)C`: in test [3], the concentration for half-maximal inhibition (IC50) was 64.6 nM.
With `CC(C)NC[C@@H](O)COc1ccccc1CCCC(=O)NCCNC(=O)CCCc1ccccc1OC[C@H](O)CNC(C)C`, the IC50 was 4470 nM in test [1] and 214 nM in test [3]. For the same compound, the Ratio IC50 in the test filed under Homo sapiens [2] amounted to 20.9.
For `CC(C)NC[C@H](O)COc1ccccc1OCCOCCOc1ccccc1OC[C@@H](O)CNC(C)C`, the IC50 in test [1] is 234 nM; in test [3], 46.8 nM. In the test filed under Homo sapiens [2], the Ratio IC50 was determined as 5.
With `CC(C)NC[C@H](O)COc1ccccc1CCCn1cc(CNCc2cn(CCCc3ccccc3OC[C@@H](O)CNC(C)C)nn2)nn1`, the Ratio Ki in the test listed under Homo sapiens [4] amounted to 2.51. Moreover, the IC50 in test [1] was 4.68 nM; in test [7], 1.2 nM; in test [3] it was 2.88 nM. Moreover, the figures for the Ki in test [5] and in test [6] (read-out: pKi (converted)) were 1.1 nM and 0.437 nM, respectively. The Ratio IC50 in the test filed under Homo sapiens [2] was 1.6.
As for `CC(C)NC[C@H](O)COc1ccccc1CCCCCCCCc1ccccc1OC[C@@H](O)CNC(C)C`, the Ratio Ki in the test filed under Homo sapiens [4] was found to be 5.25. Further, the IC50 in test [1] is 20 nM; in test [7] it was 5.25 nM; in test [3], 2.34 nM. The Ki is 4.17 nM in test [5] and 0.794 nM in test [6] (read-out: pKi (converted)). Moreover, the Ratio IC50 in the test listed under Homo sapiens [2] stood at 8.6.
Turning to `CC(C)NC[C@H](O)COc1ccccc1CCCCCCCCCCc1ccccc1OC[C@@H](O)CNC(C)C`, the Ratio Ki in the test filed under Homo sapiens [4] turned out to be 1.2. In addition, the IC50 is 11.2 nM in test [1], 13.8 nM in test [7] and 3.8 nM in test [3]. Also, the Ki in test [5] was 1.82 nM; in test [6] (read-out: pKi (converted)), 1.51 nM. Besides, the Ratio IC50 in the test listed under Homo sapiens [2] amounted to 2.9.
As to `CC(C)NC[C@H](O)COc1ccccc1CCCC(=O)NCCCNC(=O)CCCc1ccccc1OC[C@@H](O)CNC(C)C`, the IC50 in test [1] is 28.2 nM; in test [3], 6.46 nM. In the test listed under Homo sapiens [2], the Ratio IC50 was found to be 4.3.
Take `CCCNC(=O)NCCCc1ccccc1OC[C@@H](O)CNC(C)C`: the IC50 in test [3] is 85.1 nM.
Consider `CC(C)NC[C@H](O)COc1ccccc1OCCOCCOCCOc1ccccc1OC[C@@H](O)CNC(C)C`, for which the figures for the IC50 in test [1] and in test [3] were 97.7 nM and 74.1 nM, respectively. The Ratio IC50 in the test filed under Homo sapiens [2] came out at 1.3.
`CC(C)NC[C@H](O)COc1ccccc1Cn1cc(CNCc2cn(Cc3ccccc3OC[C@@H](O)CNC(C)C)nn2)nn1`: in the test filed under Homo sapiens [4], the Ratio Ki worked out at 5.37. For the same compound, the figures for the half-inhibitory concentration (IC50) in test [1], in test [7] and in test [3] were 490 nM, 6.31 nM and 64.6 nM, respectively. Also, the Ki in test [5] was 83.2 nM; in test [6] (read-out: pKi (converted)) it was 15.5 nM. The Ratio IC50 in the test listed under Homo sapiens [2] was 7.6.
